Assays:
[1] = molecular target: Beta-1 adrenergic receptor (Rattus norvegicus, UniProt P18090); test: Binding affinity towards beta-1 adrenergic receptor using [3H]iodocyanopindolol as radioligand in competitive binding assay; details: in the assay text read “[125I]iodocyanopindolol” for “[3H]iodocyanopindolol”
How it was run: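 β-adrenergic sites in rat striatal membranes. Label [125I]iodocyanopindolol at 50 pM final; nonspecific binding with 10 μM propranolol. Incubated 1 h at 37 °C, then filtered. Ki via Cheng-Prusoff.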

[2] = molecular target: T1, Adrenergic receptor alpha-1 (Rattus norvegicus, UniProt P15823+P23944+P43140); test: Binding affinity towards alpha-1 adrenergic receptor using [3H]prazosin as radioligand in competitive binding assay; format: protein assay
T1 sequence (P15823 whole entry): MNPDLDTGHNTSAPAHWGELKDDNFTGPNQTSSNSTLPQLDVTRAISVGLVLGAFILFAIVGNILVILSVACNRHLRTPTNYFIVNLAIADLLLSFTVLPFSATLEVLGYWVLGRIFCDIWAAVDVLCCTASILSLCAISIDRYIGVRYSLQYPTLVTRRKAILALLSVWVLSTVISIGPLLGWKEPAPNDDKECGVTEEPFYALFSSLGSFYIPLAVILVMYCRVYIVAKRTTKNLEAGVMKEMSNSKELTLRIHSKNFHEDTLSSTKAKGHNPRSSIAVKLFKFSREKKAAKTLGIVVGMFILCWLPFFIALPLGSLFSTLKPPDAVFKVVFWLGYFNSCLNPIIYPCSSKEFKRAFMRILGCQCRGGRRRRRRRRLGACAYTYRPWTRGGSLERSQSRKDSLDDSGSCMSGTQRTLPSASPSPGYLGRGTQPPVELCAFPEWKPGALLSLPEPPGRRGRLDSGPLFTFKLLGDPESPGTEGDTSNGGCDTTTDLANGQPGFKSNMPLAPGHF
T1 sequence (P23944 whole entry): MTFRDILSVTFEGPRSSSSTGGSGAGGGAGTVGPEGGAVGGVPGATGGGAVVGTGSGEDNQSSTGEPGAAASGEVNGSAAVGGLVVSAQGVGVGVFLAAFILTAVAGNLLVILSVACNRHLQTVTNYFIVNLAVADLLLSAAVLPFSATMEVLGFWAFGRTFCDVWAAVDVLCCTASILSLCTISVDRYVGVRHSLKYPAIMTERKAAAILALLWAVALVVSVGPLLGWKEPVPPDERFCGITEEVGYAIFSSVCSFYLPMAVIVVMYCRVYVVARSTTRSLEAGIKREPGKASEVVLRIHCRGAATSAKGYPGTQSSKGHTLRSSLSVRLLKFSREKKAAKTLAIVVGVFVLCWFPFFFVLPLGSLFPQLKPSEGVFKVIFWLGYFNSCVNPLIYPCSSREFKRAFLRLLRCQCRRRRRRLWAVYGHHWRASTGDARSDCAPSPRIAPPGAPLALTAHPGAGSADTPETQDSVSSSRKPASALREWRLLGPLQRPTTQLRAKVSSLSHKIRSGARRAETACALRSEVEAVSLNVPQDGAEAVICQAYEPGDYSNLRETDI
T1 sequence (P43140 whole entry): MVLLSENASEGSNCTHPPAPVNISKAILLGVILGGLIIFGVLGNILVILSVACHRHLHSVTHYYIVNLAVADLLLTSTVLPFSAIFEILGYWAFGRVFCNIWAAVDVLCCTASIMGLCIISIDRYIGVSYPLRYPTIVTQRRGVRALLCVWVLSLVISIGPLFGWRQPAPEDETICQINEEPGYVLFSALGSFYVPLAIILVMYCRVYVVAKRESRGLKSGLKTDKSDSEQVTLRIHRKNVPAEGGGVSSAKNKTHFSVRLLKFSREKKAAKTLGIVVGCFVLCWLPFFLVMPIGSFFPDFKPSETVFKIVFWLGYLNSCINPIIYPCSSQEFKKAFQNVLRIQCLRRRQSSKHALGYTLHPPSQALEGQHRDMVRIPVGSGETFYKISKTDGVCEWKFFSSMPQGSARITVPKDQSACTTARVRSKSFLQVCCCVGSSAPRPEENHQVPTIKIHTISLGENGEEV
How it was run: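 Frozen rat cortex membranes (300g then 48000g spins) in Tris pH 7.4 buffer with salts and ascorbate. [3H]prazosin at 1.0 nM final; nonspecific binding with 10 μM phentolamine. Incubated 45 min at 37 °C, then filtered. Ki via Cheng-Prusoff.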

Sequence of Beta-1 adrenergic receptor (P18090 whole entry): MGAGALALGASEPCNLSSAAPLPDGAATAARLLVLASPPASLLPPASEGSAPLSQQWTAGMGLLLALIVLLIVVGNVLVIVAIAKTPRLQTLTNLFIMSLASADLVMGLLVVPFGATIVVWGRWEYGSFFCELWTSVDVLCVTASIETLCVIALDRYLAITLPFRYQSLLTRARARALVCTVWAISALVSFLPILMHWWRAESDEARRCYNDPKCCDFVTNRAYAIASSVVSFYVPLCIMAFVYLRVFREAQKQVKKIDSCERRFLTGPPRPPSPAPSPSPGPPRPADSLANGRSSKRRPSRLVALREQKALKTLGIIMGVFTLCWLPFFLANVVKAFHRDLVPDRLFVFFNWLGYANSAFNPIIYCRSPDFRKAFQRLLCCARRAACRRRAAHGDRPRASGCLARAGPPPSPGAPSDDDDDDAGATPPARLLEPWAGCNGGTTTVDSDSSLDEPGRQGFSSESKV

SMILES	Ki [1] [µM]	Ki [2] [µM]
NC[C@@H]1OC(c2ccccc2)Cc2c1ccc(O)c2O (some centres not stated)	> 10	10.8
C=CCNC[C@@H]1OC(C2CCCCC2)Cc2c1ccc(O)c2O (some centres not stated)	> 10	> 10
CC(C)(C)C1Cc2c(ccc(O)c2O)[C@H](CN)O1 (some centres not stated)	> 10	> 10
NC[C@H]1O[C@@H](c2ccccc2)Cc2c1ccc(O)c2O	> 10	6.06
NC[C@@H]1O[C@H](c2ccccc2)Cc2c1ccc(O)c2O	> 10	> 10
NC[C@@H]1OC(C2CCCCC2)Cc2c1ccc(O)c2O (some centres not stated)	> 10	> 10
